≈ marks a conversion by molar mass, not a printed value. Calls of active or inactive are those of the source. No cut-off for these calls is given here.
Tests used:
[1] = tested on: Pseudomonas aeruginosa; assay: Antibiotic activity against Pseudomonas aeruginosa PA01 assessed as inhibition of bacterial growth incubated for 16 hrs by microtiter broth dilution method; assay type: functional
[2] = tested on: Staphylococcus aureus; assay: Antibiotic activity against methicillin-resistant Staphylococcus aureus LAC-Fitz-USA300 assessed as inhibition of bacterial growth incubated for 16 hrs by microtiter broth dilution method; assay type: functional
Method in brief: (§1)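 Microtiter broth dilution assay in liquid medium, run alongside MBC determination, against a Gram-positive panel; the MIC was read as growth inhibition.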

[3] = tested on: Staphylococcus aureus; assay: Bacteriostatic activity against methicillin-resistant Staphylococcus aureus MW2-USA400 assessed as inhibition of bacterial growth by microtiter broth dilution method; assay type: functional, organism-based
[4] = tested on: Staphylococcus aureus; assay: Bacteriostatic activity against methicillin-resistant Staphylococcus aureus IA116-USA100 assessed as inhibition of bacterial growth by microtiter broth dilution method; assay type: functional, organism-based
[5] = tested on: Enterococcus faecalis; assay: Antibiotic activity against vancomycin resistant Enterococcus faecalis NJ3 assessed as inhibition of bacterial growth incubated for 16 hrs by microtiter broth dilution method; assay type: functional; method in brief: as §1
[6] = tested on: Staphylococcus aureus; assay: Antibiotic activity against methicillin-resistant Staphylococcus aureus MN8-USA200 assessed as inhibition of bacterial growth incubated for 16 hrs by microtiter broth dilution method; assay type: functional; method in brief: as §1
[7] = tested on: Staphylococcus aureus; assay: Bacteriostatic activity against methicillin-resistant Staphylococcus aureus MN8-USA200 assessed as inhibition of bacterial growth by microtiter broth dilution method; assay type: functional, organism-based
[8] = tested on: Staphylococcus aureus; assay: Bacteriostatic activity against methicillin-resistant Staphylococcus aureus LAC-Fitz-USA300 assessed as inhibition of bacterial growth by microtiter broth dilution method; assay type: functional, organism-based
[9] = tested on: Staphylococcus aureus; assay: Antibiotic activity against methicillin-resistant Staphylococcus aureus MW2-USA400 assessed as inhibition of bacterial growth incubated for 16 hrs by microtiter broth dilution method; assay type: functional; method in brief: as §1
[10] = tested on: Staphylococcus aureus; assay: Antibiotic activity against methicillin-resistant Staphylococcus aureus IA116-USA100 assessed as inhibition of bacterial growth incubated for 16 hrs by microtiter broth dilution method; assay type: functional; method in brief: as §1
[11] = tested on: Enterococcus faecalis; assay: Bacteriostatic activity against vancomycin resistant Enterococcus faecalis NJ3 assessed as inhibition of bacterial growth by microtiter broth dilution method; assay type: functional, organism-based
[12] = tested on: Pseudomonas aeruginosa; assay: Bacteriostatic activity against Pseudomonas aeruginosa PA01 assessed as inhibition of bacterial growth by microtiter broth dilution method; assay type: functional, organism-based
[13] = Inhibition of C-terminal His tagged Bacillus subtilis ClpY/ClpQ expressed in Escherichia coli BL21 (DE3) using Cbz-Gly-Gly-Leu-AMC as peptide substrate by Cheng-prusoff equation analysis
Method in brief: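 Recombinant purified B. subtilis ClpYQ was used for inhibition kinetics. Peptide hydrolysis of the fluorogenic substrate Cbz-GGL-AMC at 100 μM was followed over a range of compound concentrations to give a dose-response curve.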

[14] = tested on: Staphylococcus aureus; assay: Inhibition of ClpX/ClpP activity in methicillin-resistant Staphylococcus aureus USA300 assessed as increase in urease activation incubated of overnight by phenol red dye based microplate reader analysis
Method in brief: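 Cell-based ClpXP readout in MRSA USA300 grown in Christensen's urea medium with phenol red indicator. ClpXP inhibition raises urease activity, which hydrolyses urea and releases ammonia, and the rising pH turns the medium from yellow to red. Minimum effective concentration (MEC) was taken as the lowest level that raised urease activity above background.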

[15] = Cytotoxicity against human A549 cells assessed as number of viable cells at 100 uM incubated for 24 hrs by calcein-AM and ethidium homodimer-1 staining based flow cytometry; assay type: toxicity, cell-based; conditions: read-out: Activity
Method in brief: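 A549 human lung epithelial carcinoma cells were incubated with compound at up to 100 μM and stained with calcein-AM and ethidium homodimer-1. Viable and dead fractions were determined by confocal microscopy and flow cytometry, against a vehicle control.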

[16] = Toxicity in sheep RBC assessed as induction of hemolysis at 200 uM and measured after 1 hr relative to control; assay type: cell-based, Ovis aries, Erythrocyte; conditions: sheep red blood cells, read-out: Activity
Method in brief: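 Hemolytic activity was measured as percent lysis of sheep erythrocytes, with compound tested up to 200 μM.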

[17] = tested on: Escherichia coli; assay: Antibiotic activity against Escherichia coli with delta.tolC mutation assessed as inhibition of bacterial growth by microtiter broth dilution method; assay type: functional, organism-based
[18] = tested on: Staphylococcus aureus; assay: Antibiotic activity against methicillin-resistant Staphylococcus aureus USA300 assessed as inhibition of bacterial growth incubated for 16 hrs in presence of BSA by microtiter broth dilution method; assay type: functional
Method in brief: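 MIC by microtiter broth dilution against MRSA USA300, with bovine serum albumin added to the medium to assess the effect of protein binding.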

SMILES | MIC [1] [µg/mL] | MIC [2] [µg/mL] | Activity [3] | Activity [4] | MIC [5] [µg/mL] | MIC [6] [µg/mL] | Activity [7] | Activity [8] | MIC [9] [µg/mL] | MIC [10] [µg/mL] | Activity [11] | Activity [12] | Ki [13] [nM] | MEC [14] [µg/mL] | viability at 24 h, 100 µM [15] [%] | hemolysis at 1 h, 200 µM [16] [%] | Activity [17] | MIC [18] [µg/mL]
CCCCCCN1C(=O)C(Cl)=C(Cl)C12Oc1c(cc(Cl)c(O)c1C)C2=O (stereo unspecified) | > 32 | 4 (≈ 9.55 µM) | Active | Active | 8 (≈ 19.1 µM) | 4 (≈ 9.55 µM) | Active | Active | 8 (≈ 19.1 µM) | 4 (≈ 9.55 µM) | Active | Active | – | – | – | – | – | –
CCCCCCCCCCCCN1C(=O)C(Cl)=C(Cl)C12Oc1c(cc(Cl)c(O)c1C)C2=O (stereo unspecified) | > 32 | 1 (≈ 1.99 µM) | Active | Active | 0.5 (≈ 0.994 µM) | 2 (≈ 3.98 µM) | Active | Active | 2 (≈ 3.98 µM) | 2 (≈ 3.98 µM) | Active | Active | 1000 | 0.5 | – | – | – | –
Cc1c(O)c(Cl)cc2c1OC1(C2=O)C(Cl)=C(Cl)C(=O)N1Cc1ccc(C(F)(F)F)cc1 (stereo unspecified) | > 32 | 16 (≈ 32.5 µM) | Active | Active | 32 (≈ 65 µM) | 16 (≈ 32.5 µM) | Active | Active | 16 (≈ 32.5 µM) | 16 (≈ 32.5 µM) | Active | Active | – | – | – | – | – | –
CCCCCCc1c(O)c(Cl)cc2c1OC1(C2=O)C(Cl)=C(Cl)C(=O)N1CCc1ccccc1 (stereo unspecified) | > 32 | 0.5 (≈ 0.983 µM) | Active | Active | 1 (≈ 1.97 µM) | 0.5 (≈ 0.983 µM) | Active | Active | 0.5 (≈ 0.983 µM) | 1 (≈ 1.97 µM) | Active | Active | 410 | 0.25 | > 95 | < 5 | – | –
CCCCCCc1c(O)c(Cl)cc2c1OC1(C2=O)C(Cl)=C(Cl)C(=O)N1Cc1ccc(C(F)(F)F)cc1 (stereo unspecified) | > 32 | 2 (≈ 3.55 µM) | Active | Active | 2 (≈ 3.55 µM) | 2 (≈ 3.55 µM) | Active | Active | 2 (≈ 3.55 µM) | 2 (≈ 3.55 µM) | Active | Active | 570 | 1 | – | – | – | –
CCCCCCCCCCCCN1C(=O)C(Cl)=C(Cl)C12Oc1c(cc(Cl)c(O)c1CCCCCC)C2=O (stereo unspecified) | > 32 | 16 (≈ 27.9 µM) | Active | Active | 8 (≈ 14 µM) | 16 (≈ 27.9 µM) | Active | Active | 8 (≈ 14 µM) | 8 (≈ 14 µM) | Active | Active | – | – | – | – | – | –
Cc1c(O)c(Cl)cc2c1OC1(C2=O)C(Cl)=C(Cl)C(=O)N1Cc1ccccc1 (stereo unspecified) | > 32 | 32 (≈ 75.4 µM) | Active | Active | > 32 | > 32 | Active | Active | 32 (≈ 75.4 µM) | > 32 | Active | Active | – | – | – | – | – | –
CCCCCCc1c(O)c(Cl)cc2c1OC1(C2=O)C(Cl)=C(Cl)C(=O)N1C (stereo unspecified) | > 32 | 4 (≈ 9.55 µM) | Active | Active | 8 (≈ 19.1 µM) | 4 (≈ 9.55 µM) | Active | Active | 4 (≈ 9.55 µM) | 4 (≈ 9.55 µM) | Active | Active | 3200 | 1 | > 95 | < 15 | Active | > 32
C=CCN1C(=O)C(Cl)=C(Cl)C12Oc1c(cc(Cl)c(O)c1CCCCCC)C2=O (stereo unspecified) | > 32 | 4 (≈ 8.99 µM) | Active | Active | 8 (≈ 18 µM) | 4 (≈ 8.99 µM) | Active | Active | 4 (≈ 8.99 µM) | 4 (≈ 8.99 µM) | Active | Active | – | – | – | – | – | –
CCCCCCc1c(O)c(Cl)cc2c1OC1(C2=O)C(Cl)=C(Cl)C(=O)N1Cc1ccc(C)cc1 (stereo unspecified) | > 32 | 0.5 (≈ 0.983 µM) | Active | Active | 1 (≈ 1.97 µM) | 0.5 (≈ 0.983 µM) | Active | Active | 0.5 (≈ 0.983 µM) | 1 (≈ 1.97 µM) | Active | Active | 150 | 0.25 | – | – | – | –
CCCCCCc1c(O)c(Cl)cc2c1OC1(C2=O)C(Cl)=C(Cl)C(=O)N1CCCCCC (stereo unspecified) | > 32 | 1 (≈ 2.05 µM) | Active | Active | 2 (≈ 4.09 µM) | 1 (≈ 2.05 µM) | Active | Active | 1 (≈ 2.05 µM) | 1 (≈ 2.05 µM) | Active | Active | 1300 | 0.067 | > 95 | < 5 | – | 32
C=CCN1C(=O)C(Cl)=C(Cl)C12Oc1c(cc(Cl)c(O)c1C)C2=O (stereo unspecified) | > 32 | > 32 | Active | Active | > 32 | > 32 | Active | Active | > 32 | > 32 | Active | Active | – | – | – | – | – | –
CCCCCCc1c(O)c(Cl)cc2c1OC1(C2=O)C(Cl)=C(Cl)C(=O)N1Cc1ccccc1 (stereo unspecified) | > 32 | 1 (≈ 2.02 µM) | Active | Active | 2 (≈ 4.04 µM) | 1 (≈ 2.02 µM) | Active | Active | 2 (≈ 4.04 µM) | 1 (≈ 2.02 µM) | Active | Active | 580 | 0.25 | – | – | – | –
Cc1c(O)c(Cl)cc2c1OC1(C2=O)C(Cl)=C(Cl)C(=O)N1C (stereo unspecified) | > 32 | > 32 | Active | Active | > 32 | > 32 | Active | Active | > 32 | > 32 | Active | Active | – | – | – | – | – | –

From ChEMBL document CHEMBL5104117, “Armeniaspirol analogues with more potent Gram-positive antibiotic activity show enhanced inhibition of the ATP-dependent proteases ClpXP and ClpYQ” (RSC Med Chem, 2022)
